Measured values from ChEMBL document CHEMBL1154126, “Sulforaphane induces cell-cycle arrest and apoptosis in cultured human lung adenocarcinoma LTEP-A2 cells and retards growth of LTEP-A2 xenografts in vivo” (J Nat Prod, 2008).

Tests used:
[1] = Antiproliferative activity against human LTEP-A2 cells assessed as viable cells at 12.5 uM after 24 hrs by trypan blue exclusion assay; assay type: functional; settings: LTEP-A2, 24 h, read-out: Activity
How it was run: (§1)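 Suspension-grown LTEP-A2 cells in RPMI 1640 with 20% heat-inactivated bovine serum, penicillin and streptomycin. Exponentially growing cells were added at 400 000 cells/mL to medium with 6.25–50 µM compound. Trypan blue-excluding cells were counted at 3, 24, 48 and 72 h relative to controls. IC50 was interpolated from 24 h dose-response curves. Three independent experiments, mean ± SD.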

OVCAR-3 = experiment: Antiproliferative activity against human OVCAR-3 cells; assay type: functional, cell-based
LTEP-A2 = experiment: Antiproliferative activity against human LTEP-A2 cells by trypan blue exclusion assay; assay type: functional, cell-based; how it was run: as §1
[2] = Antiproliferative activity against human LTEP-A2 cells assessed as viable cells at 25 uM after 24 hrs by trypan blue exclusion assay; assay type: functional; settings: LTEP-A2, 24 h, read-out: Activity; how it was run: as §1
[3] = Antiproliferative activity against human LTEP-A2 cells after 24 hrs by trypan blue exclusion assay; assay type: functional, cell-based; settings: LTEP-A2, 24 h; how it was run: as §1
[4] = Antiproliferative activity against human LS 174T cells; assay type: functional, cell-based; settings: LS174T
Jurkat = experiment: Antiproliferative activity against human lymphoblastoid cells using annexin-V FITC and PI staining by flow cytometry
DU-145 = experiment: Antiproliferative activity against human DU145 cells assessed as viable cells after 24 hrs; settings: DU-145, 24 h

Structure (SMILES)	viability at 12.5 µM [1] [%]	IC50 (OVCAR-3) [µM]	Activity (LTEP-A2)	viability at 25 µM [2] [%]	IC50 [3] [µM]	IC50 [4] [µM]	IC50 (Jurkat) [µM]	IC50 (DU-145) [µM]
S=C=NCCc1ccccc1 [PHENETHYLISOTHIOCYANATE]	12	23.2	Dose-dependent effect	81	20	7	–	–
C[S+]([O-])CCCCN=C=S (stereo not given) [SULFORAPHANE]	–	–	–	–	6.25	95	3.8	10
